Data published in ChEMBL document CHEMBL4725452, “Targeted Covalent Inhibition of Plasmodium FK506 Binding Protein 35” (ACS Med Chem Lett, 2020).
Calls of active or inactive are those of the source. The rule behind the calls is not given here.

Columns and labels:
[1] = target: Peptidyl-prolyl cis-trans isomerase FKBP1A (Homo sapiens, UniProt P62942); assay: Binding affinity to N-terminal 6His-SUMO-tagged human full length FKBP12 expressed in Escherichia coli BL21 (DE3) cells assessed as change in melting temperature at 40 uM by differential scanning […] analysis
How it was run: (§1)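 Differential scanning calorimetry. Purified protein (6His-SUMO tag removed) dialyzed into 25 mM HEPES pH 7.8, 150 mM NaCl. Protein at 0.4 mg/mL (6-9 uM), with or without compound at 40 µM, 2% DMSO (v/v). Scanned 25-90 °C, reference scans subtracted. Tm taken as midpoint of the heat capacity curve.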

[2] = tested on: Plasmodium falciparum; assay: Binding affinity to N-terminal 6His-SUMO-tagged Plasmodium falciparum FKBP35 binding domain (FBD35) (Q5-A128) expressed in Escherichia coli BL21 (DE3) cells assessed as change in melting temperature at 40 uM by differential scanning […] analysis; how it was run: as §1
[3] = tested on: Plasmodium falciparum; assay: Covalent binding affinity to N-terminal 6His-SUMO-tagged Plasmodium falciparum FKBP35 binding domain (FBD35) (Q5-A128) expressed in Escherichia coli BL21 (DE3) cells assessed as binding at C106 position by mass spectrometry
How it was run: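 Protein-compound reaction mixture saved in parallel with DSC. Denatured in urea/NaCl in 50 mM Tris pH 8.0, reduced with TCEP at 37 °C for 60 min, free thiols alkylated with iodoacetamide at RT in the dark for 30 min. Digested with chymotrypsin (1:100 molar) overnight at 37 °C, quenched with formic acid. Peptides resolved on C18 UPLC at 45 °C and analyzed by Q Exactive HF MS.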

[4] = tested on: Plasmodium falciparum; assay: Antiplasmodial activity against blood stage of Plasmodium falciparum NF54 assessed as parasite growth inhibition
[5] = tested on: Plasmodium falciparum; assay: Antiplasmodial activity against blood stage of Plasmodium falciparum 3D7 assessed as parasite growth inhibition; type: functional, organism-based
[6] = Displacement of fluorescent tracer Rap-Gly-BDP from nanoluciferse-tagged Plasmodium falciparum FKBP35 expressed in HEK293T cells incubated for 2 hrs by NanoBRET assay; type: cell-based; details: HEK-293T
How it was run: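 HEK293T cells stably expressing N-terminal NanoLuc-FKBP35 (lentiviral, puromycin-selected) plated at 0.2 x 10^6 cells/mL in Opti-MEM and incubated overnight at 37°C, 5% CO2. Rap-Gly-BDP tracer added to 1 µM for 10 min, then test compounds at varying concentrations for 2 h at 37°C. Nano-Glo substrate plus extracellular NanoLuc inhibitor added and read immediately. BRET ratio corrected against no-tracer control.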

Chain of Peptidyl-prolyl cis-trans isomerase FKBP1A (P62942 whole entry): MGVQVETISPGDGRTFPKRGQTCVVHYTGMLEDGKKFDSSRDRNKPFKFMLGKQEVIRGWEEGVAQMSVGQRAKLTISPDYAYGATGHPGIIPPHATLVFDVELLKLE

Activity [1] | SMILES | Activity [2] | IC50 [4] | also measured
Not Active | C=CC(=O)NCc1ccc(NC(=O)CSc2nc3cccnc3[nH]2)cc1 | inactive |  | Activity [3]: Active
Not Active | C=CC(=O)NCc1ccccc1NC(=O)CSc1nc2cccnc2[nH]1 | inactive |  | Activity [3]: Active
 | C=CC[C@@H]1/C=C(\C)C[C@H](C)C[C@H](OC)[C@H]2O[C@@](O)(C(=O)C(=O)N3CCCC[C@H]3C(=O)O[C@H](/C(C)=C/[C@@H]3CC[C@@H](O)[C@H](OC)C3)[C@H](C)[C@@H](O)CC1=O)[C@H](C)C[C@@H]2OC [TACROLIMUS ANHYDROUS] |  | 1900 nM | 
 | CC[C@H]1CN(Cc2ccccn2)C(=O)C2CCCC1N2S(=O)(=O)c1cc(Cl)cc(Cl)c1 (some centres undefined) |  | 2300 nM | 
Not Active | CCC(=O)NCc1ccccc1NC(=O)CSc1nc2cccnc2[nH]1 | inactive |  | 
 | O=C(NNC(=O)C12CC3CC(CC(C3)C1)C2)c1ccncc1 |  |  | IC50 [5]: 250 nM
 | CO[C@H]1C[C@@H]2CC[C@@H](C)[C@@](O)(O2)C(=O)C(=O)N2CCCC[C@H]2C(=O)O[C@H]([C@H](C)C[C@@H]2CC[C@@H](O)[C@H](OC)C2)CC(=O)[C@H](C)/C=C(\C)[C@@H](O)[C@@H](OC)C(=O)[C@H](C)C[C@H](C)/C=C/C=C/C=C/1C [SIROLIMUS] |  | 2600 nM | IC50 [6]: 34 nM
 | CCc1ccccc1NC(=O)CSc1nc2cccnc2[nH]1 |  |  | IC50 [5]: 235 nM
